Here are results for two compounds from paper PMC11954587 (JAC-Antimicrobial Resistance, 2025).

Entries after “also recorded” stand apart in the source; their conditions may differ. Where two headings read alike, the source gives them in different places. Residues, ends and D or L forms follow the SMILES beside them.

For data set [1] the following is noted: cited from earlier work.
The test system of data set [2] is multi-drug-resistant Gram-negative bacteria. In kind it is in vivo, human. Particulars: for Microbiology efficacy (TOC): test of cure visit, 14-days post treatment. In a few lines: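 VAP was diagnosed by positive sputum culture of multi-drug-resistant Gram-negative bacteria plus clinical signs, laboratory tests and CT. Aerosol: 50 mg powder dissolved in 5 mL distilled water, given whole or split into two 25 mg doses, nebulized over 30 min by vibrating mesh device, combined with IV dosing. Outcomes were assessed at end of treatment and test of cure.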

The test system of data set [3] is K. pneumoniae. Particulars: cited from earlier work.
Data set [4] deals with P. aeruginosa strains. Particulars: animal model, cited from earlier work.
For data set [5] the following is noted: patients with bloodstream infections; cited from earlier work.
The nature of data set [6]: Adverse events in VAP patients during polymyxin B treatment. The format is in vivo, human.
In data set [7] the test system is epithelial cells. The following applies: in vitro; cited from earlier work.
For data set [8] the following is noted: aerosolized delivery of CMS; cited from earlier work.
Where [9] appears, read: four patients during polymyxin B treatment.

Regarding `CC[C@H](C)CCCCC(=O)N[C@@H](CCN)C(=O)N[C@H](C(=O)N[C@@H](CCN)C(=O)N[C@H]1CCNC(=O)[C@H]([C@@H](C)O)NC(=O)[C@H](CCN)NC(=O)[C@H](CCN)NC(=O)[C@H](CC(C)C)NC(=O)[C@@H](Cc2ccccc2)NC(=O)[C@H](CCN)NC1=O)[C@@H](C)O` [polymyxin B] (HELM PEPTIDE1{[CC[C@H](C)CCCCC(=O)[*:2]].[Dab].T.[Dab].[Dab].[Dab].[dF].L.[Dab].[Dab].T}$PEPTIDE1,PEPTIDE1,5:R3-11:R2$$$V2.0), the “cure and improved rates” value in data set [1] (aerosol doses of 50 mg twice a day, VAP patients) is on record as 95%. Moreover, the clinical outcome in data set [1] (inhaled polymyxin B, pneumonia patients) was “favourable clinical outcome of cure and improvement”. The “Clinical outcome (EOT and TOC)” value is “improved” in data set [2] (Patient 1, CRKP VAP, inhalation 25 mg + intravenous 50 mg q12h, 5 d) and “improved” in data set [2] (Patient 4, CRE (E. cloacae) VAP, inhalation 25 mg + intravenous 75 mg q12h, 11 d). Besides, the “Microbiology efficacy (TOC)” value in data set [2] (Patient 1, organism found) was “CRKP”; in data set [2] (Patient 2), “negative”; in data set [2] (Patient 3), “CRKP and CRPA negative”; in data set [2] (Patient 4) it was “negative”. Moreover, the “Note (sputum culture during treatment)” value in data set [2] (Patient 3, inhalation 25 mg + intravenous 75 mg q12h) was “CRKP and CRPA were negative after treatment for 6 days, then Serratia marcescens and Chryseobacterium meningosepticum showed positive”. For the same compound, the “clinical improvement or cure / alleviation of clinical symptoms (patients)” value in data set [2] (four VAP patients, aerosolized and intravenous polymyxin B) was “Three of the patients exhibited alleviation of clinical symptoms; also recorded: three of them reaching clinical improvement or cure”. In addition, the “bacterial eradication (patients)” value in data set [2] (four VAP patients, aerosolized and intravenous polymyxin B, sputum culture) is given as “All four patients achieved bacterial eradication”. The “eradication rate of K. pneumoniae” value in data set [3] (aerosol 50 mg twice a day (with intravenous), P < 0.003) is on record as 92.1%; in data set [3] (intravenous treatment alone), 70.1%. Further, the “maximum ELF concentrations” value in data set [4] (aerosolized) is reported as 184.0 ± 35.1 mg/L. Moreover, in data set [4] (at maximum ELF concentrations 184.0 ± 35.1 mg/L), the lung histopathology result was “reduced lung inflammation and preserved lung epithelial integrity”. For the same compound, in data set [5], the elimination half-life is 12.5 ± 3.11 h. The Adverse events result is “none” in data set [6] (Patient 1, inhalation 25 mg + intravenous 50 mg q12h, 5 d); “none” in data set [6] (Patient 2, inhalation 25 mg + intravenous 100 mg q12h, 5 d); “hyperpigmentation” in data set [6] (Patient 3, inhalation 25 then 50 mg + intravenous 75 mg q12h, 12 d); “hyperpigmentation” in data set [6] (Patient 4, inhalation 25 mg + intravenous 75 mg q12h, 11 d). Also, the nephrotoxicity result in data set [6] (setting [9]) is “No cases of nephrotoxicity”. For the same compound, the neurotoxicity result in data set [6] (setting [9]) is reported as “no reports of neurotoxicity”. The “hyperpigmentation (number of patients)” value in data set [6] (of four patients) is recorded as “two patients”. In data set [6] (patients, combined aerosol and intravenous treatment), the “chest CT imaging” value is on record as “recovery of chest CT imaging”. The “concentration that induced toxic metabolic response perturbations” value in data set [7] is 1000 µM.

Regarding colistimethate [CMS], in data set [8], the “rate of clinical cure (OR)” value is 1.61 and the “rate of microbiological eradication (OR)” value is 1.37.
